The test system of series [1] is MaMTH stable bait cells. As to the kind of experiment: Reporter cell viability. The format is cell-based. In a few lines:
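MaMTH stable bait cells seeded at 10,000 cells/well in 96-well plates. Next day treated across a dose range of test compound, with 0.5 μg/mL tetracycline to induce bait expression. Viability measured by CellTiter-Glo luminescence after 72 h of drug exposure.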

The subject of series [2] is PC9 EGFR ex19del/T790M/C797S cells. The experiment in a line: Western analysis of EGFR activation and downstream signalling. The format is cell-based. The conditions noted are these: for EGFR activation and signalling through ERK and AKT: 20 µM; for EGFR activation and signalling through ERK and AKT / EGFR phosphorylation/activation / phosphorylation of downstream signalling partners: 2 hours treatment; for potency towards mutant EGFR relative to EMI1: 10 µM dose; for EGFR phosphorylation/activation: compared with PC9 ex19del cells; for phosphorylation of downstream signalling partners: triple mutant cells.

For series [3] the test system is unchanged. As to the kind of experiment: Microtubule imaging. The format is cell-based.
The target in series [4] is T1, EGFR L858R/T790M/C797S (Homo sapiens, UniProt P00533, C797S/L858R/T790M). The experiment in a line: MaMTH-DS assay and screen, EGFR L858R/T790M/C797S bait with Shc1 prey. The series is classed as cell-based.
Series [5] concerns the target T2, AXL (Homo sapiens, UniProt P30530).
T2 sequence (P30530 26-894): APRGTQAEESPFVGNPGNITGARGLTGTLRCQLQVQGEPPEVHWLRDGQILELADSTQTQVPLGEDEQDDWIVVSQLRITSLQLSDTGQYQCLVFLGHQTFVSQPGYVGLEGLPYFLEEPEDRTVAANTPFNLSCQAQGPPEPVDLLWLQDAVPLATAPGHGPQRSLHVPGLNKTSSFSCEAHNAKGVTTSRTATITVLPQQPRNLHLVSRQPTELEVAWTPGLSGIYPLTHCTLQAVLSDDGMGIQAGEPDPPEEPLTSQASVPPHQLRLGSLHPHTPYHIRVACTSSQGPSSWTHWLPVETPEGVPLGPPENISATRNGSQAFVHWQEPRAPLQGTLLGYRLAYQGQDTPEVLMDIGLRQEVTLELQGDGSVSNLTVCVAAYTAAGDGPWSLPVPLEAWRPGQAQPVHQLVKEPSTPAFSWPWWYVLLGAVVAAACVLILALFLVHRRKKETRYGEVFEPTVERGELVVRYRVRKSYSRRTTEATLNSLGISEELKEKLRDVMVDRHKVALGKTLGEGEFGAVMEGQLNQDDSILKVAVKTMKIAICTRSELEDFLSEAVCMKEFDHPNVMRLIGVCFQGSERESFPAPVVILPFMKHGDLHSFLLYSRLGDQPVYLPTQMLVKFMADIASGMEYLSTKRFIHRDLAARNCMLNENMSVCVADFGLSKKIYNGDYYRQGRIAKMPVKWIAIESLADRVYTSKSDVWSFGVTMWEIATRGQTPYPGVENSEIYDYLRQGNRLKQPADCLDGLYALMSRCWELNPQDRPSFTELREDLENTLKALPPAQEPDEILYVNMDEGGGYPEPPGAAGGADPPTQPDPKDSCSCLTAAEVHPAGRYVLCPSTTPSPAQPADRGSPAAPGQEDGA
As to the kind of experiment: MaMTH-DS assay, AXL bait with Shc1 prey. The series is classed as cell-based. The conditions noted are these: dose response.

The subject of series [6] is RTK bait (MET, FGFR4, AXL, ALK, EGFR). To be noted: for bait expression: EGFR WT and mutant baits.
Series [7] has as its target wild-type EGFR (Homo sapiens, UniProt P00533). The experiment in a line: In vitro kinase assay, recombinant kinase domain. The format is biochemical. To be noted: 100 µM ATP.
The target in series [8] is T1, EGFR L858R/T790M/C797S. The experiment in a line: In vitro kinase assay, recombinant kinase domain. The series is classed as biochemical. To be noted: 100 µM ATP.
Series [9] addresses EGFR ex19del/T790M/C797S (Homo sapiens, UniProt P00533, C797S/DEL746-750/T790M). As to the kind of experiment: In vitro kinase assay, recombinant kinase domain. To be noted: 100 µM ATP. The format is biochemical.
In series [10] the target is EGFR L858R (Homo sapiens, UniProt P00533, L858R). The experiment in a line: In vitro kinase assay, recombinant EGFR single mutant. The format is biochemical. The conditions noted are these: compared with triple mutants.
In series [11] the test system is EGFR ex19del. The series is described as above. The format is biochemical. The conditions noted are these: compared with triple mutants.
Series [12] concerns the target EGFR ex19del/T790M (Homo sapiens, UniProt P00533, DEL746-750/T790M). As to the kind of experiment: In vitro kinase assay, recombinant EGFR double mutant. The series is classed as biochemical.
Series [13] deals with EGFR L858R/T790M (Homo sapiens, UniProt P00533, L858R/T790M). The description is as above. The series is classed as biochemical.
Series [14] concerns PC9 EGFR ex19del/T790M/C797S cells. As to the kind of experiment: Caspase 3 and 7 assay. The series is classed as cell-based. To be noted: 72 hours of drug treatment.
Series [15] concerns A549 EGFR WT cells. As to the kind of experiment: Caspase 3 and 7 assay. To be noted: 72 hours of drug treatment. The series is classed as cell-based. In a few lines: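 A549 cells were plated in 384-well plates at 5,000 cells per well and exposed to test compound for 72 h. Caspase 3 and 7 activity was then read by luminescence using the Caspase-Glo 3/7 reagent.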
The subject of series [16] is PC9 EGFR ex19del/T790M/C797S organoids. The experiment in a line: Organoid viability assay. The format is cell-based.
Series [17] has as its system HEK293 EGFR L858R/T790M/C797S cells. As to the kind of experiment: EGFR localization and endosomal trafficking. The format is cell-based.
Series [18] has as its system HEK293 EGFR WT cells. The experiment in a line: EGFR localization and endosomal trafficking. The format is cell-based. The conditions noted are these: 1 µM compound, 30 minutes EGF.
In series [19] the test system is HEK293 EGFR L858R/T790M/C797S cells. The experiment in a line: Cell surface biotinylation assay. The format is cell-based. The conditions noted are these: 5 µM compound, 2 hours.

Structures are written as SMILES.

Experimental findings from PMC8123931 (Nature chemical biology, 2020) are described below.

Turning to `C=CC(=O)Nc1cccc(C)c1Nc1ncc2cc(-c3c(Cl)c(OC)cc(OC)c3Cl)ccc2n1` [BLU9931], the reporter cell viability result in [1] (FGFR4 bait cells) is “no effect on reporter cell viability”.
Take `COc1cc2c(c(OC)c1OC)-c1ccc(OC)c(=O)cc1[C@@H](NC(C)=O)CC2` [Colchicine]: in series [2], the “EGFR activation and signalling through ERK and AKT” value is “not evident”.
On the same count and under the same terms, then `CC(=O)O[C@@]12CO[C@@H]1C[C@H](O)[C@@]1(C)C(=O)[C@H](O)C3=C(C)[C@@H](OC(=O)[C@H](O)[C@@H](NC(=O)OC(C)(C)C)c4ccccc4)C[C@@](O)([C@@H](OC(=O)c4ccccc4)[C@H]21)C3(C)C` [Docetaxel], with “not evident”.
Regarding `CCN(CC)c1ccc2cc(-c3nc4cc(C)ccc4o3)c(=O)oc2c1` [EMI48], the “potency towards mutant EGFR relative to EMI1” value in [2] is “greater potency towards mutant EGFR than EMI1”. For the same molecule, the “interphase microtubules and spindle formation” value in [3] was “did not affect interphase microtubules, nor have an effect on spindle formation”.
For `CCN(CC)c1cc2oc(=O)c(-c3nc4ccccc4o3)cc2cc1C` [EMI56], in series [2], the “potency towards mutant EGFR relative to EMI1” value was “greater potency towards mutant EGFR than EMI1”. In series [3], the “interphase microtubules and spindle formation” value is “did not affect interphase microtubules, nor have an effect on spindle formation”.
For the molecule `COC(=O)Nc1nc2ccc(C(=O)c3cccs3)cc2[nH]1` [Nocodazole], the “EGFR activation and signalling through ERK and AKT” value in [2] is given as “not evident”.
The same measure, in the same setting: then `COc1cc(OC)c(/C=C/S(=O)(=O)Cc2ccc(OC)c(NCC(=O)O)c2)c(OC)c1` [Rigosertib], with “not evident”.
In the case of `CC1(COc2ccc3c(c2)ncn3-c2ccc3cccc(N4CCC(N)CC4)c3n2)COC1` [crenolanib], in [4], the “interaction of Shc1 with EGFR L858R/T790M/C797S (in words)” value (from here on “interaction of Shc1”) is recorded as “none were found to target the EGFR C797S triple mutant”.
`C[C@@H](Oc1cc(-c2cnn(C3CCNCC3)c2)cnc1N)c1c(Cl)ccc(F)c1Cl` [crizotinib]: the reporter cell viability entry in series [1] (MET bait cells) is listed as “not due to a loss in cell viability”.
`C#Cc1cccc(Nc2ncnc3cc(OCCOC)c(OCCOC)cc23)c1` [erlotinib]: the “AXL activity (interaction with Shc1)” value in series [5] is recorded as “not erlotinib control”. Moreover, in series [1] (EGFR WT and mutant bait cells), the reporter cell viability entry is “not due to a reduction in reporter cell viability”. In addition, the bait expression entry in series [6] is on record as “no effect of TKIs on bait expression”.
As to `COc1cc2c(Oc3ccc(NC(=O)C4(C(=O)Nc5ccc(F)cc5)CC4)cc3F)ccnc2cc1OCCCN1CCOCC1` [foretinib], the “AXL activity (interaction with Shc1)” value in series [5] was “strongly reduced, in a dose-dependent manner”. Moreover, the reporter cell viability entry in series [1] (AXL bait cells) was “cell viability was unaffected”. The bait expression level result in series [6] (AXL bait) is recorded as “not altered by compound”.
For `CCc1nc(C(N)=O)c(Nc2ccc(N3CCC(N4CCN(C)CC4)CC3)c(OC)c2)nc1NC1CCOCC1` [gilteritinib], the “interaction of Shc1” value in [4] is “potent and highly specific inhibitor of the EGFR triple mutant”. Moreover, the “activity towards triple mutants compared with WT EGFR” value in series [7] is listed as “significantly more potent activity towards the mutants than WT EGFR”. Further, the “IC50 values, inhibition of kinase domain (in words)” value in [8] and in series [9] was “low nanomolar range” each time. The “activity against single mutant” value in series [10] and in [11] was “less effective” in each case. Also, the “activity against double mutant” value in series [12] and in [13] was “moderate to strong activity” throughout. The “caspase 3/7 activity” value in series [14] is “induced caspase 3 and 7 activity”; in [15], “not in A549 epithelial cells carrying EGFR WT”. The EGFR phosphorylation/activation result in series [2] is given as “reduced EGFR phosphorylation/activation in PC9 ex19del/T790M/C797S triple mutant cells more strongly”. For the same molecule, the “phosphorylation of downstream signalling partners” value in series [2] was “more potently reducing pAKT levels”. The “organoid viability / growth” value in [16] is on record as “potently affected the growth of PC9 triple mutant organoids”.
Turning to `CO[C@@H]1[C@H](N(C)C(=O)c2ccccc2)C[C@H]2O[C@]1(C)n1c3ccccc3c3c4c(c5c6ccccc6n2c5c31)C(=O)NC4` [midostaurin], the “interaction of Shc1” value in [4] is “robust, dose-dependent inhibition”. The “activity towards triple mutants compared with WT EGFR” value in [7] is reported as “significantly more potent activity towards the mutants than WT EGFR”. Also, the “activity against single mutant” value in series [10] and in [11] was “less effective” each time. The “activity against double mutant” value in series [12] and in series [13] was “moderate to strong activity” throughout. Also, the “caspase 3/7 activity” value in series [14] is “induced caspase 3 and 7 activity”; in series [15] it was “not in A549 epithelial cells carrying EGFR WT”. For the same molecule, in series [2], the EGFR phosphorylation/activation result is “reduced EGFR phosphorylation/activation in PC9 ex19del/T790M/C797S triple mutant cells more strongly”. Further, in series [2], the “phosphorylation of downstream signalling partners” value is “more potently reducing pAKT and pERK levels”. Also, the “organoid viability / growth” value in series [16] is “potently affected the growth of PC9 triple mutant organoids”. In addition, the “EGF accumulation in EEA1-positive early endosomes” value is recorded as “significantly reduced EGF accumulation in EEA1-positive early endosomes” in series [17] (1 µM compound, 30 minutes EGF) and “A similar effect was observed for EGFR WT cells but to a lesser degree” in [18]. Moreover, the “overall amount of EGFR pY1068 localized to EEA1-positive endosomes” value in series [17] (1 µM compound, 30 minutes EGF) is reported as “significantly reduced the overall amount of EGFR pY1068 localized to EEA1-positive endosomes”; in series [18] it was “not in EGFR WT”. The “average amount of activated EGFR per endosome” value in series [17] (30 min EGF) is on record as “reduced the amount of activated EGFR per endosome”. The “number of early endosomes carrying activated EGFR” value in [17] (30 min EGF) is given as “had no effect on total endosome number”. Further, the “surface levels of EGFR” value in [19] was “not observed”.
`C=CC(=O)Nc1cc(Nc2nccc(-c3cn(C)c4ccccc34)n2)c(OC)cc1N(C)CCN(C)C` [osimertinib]: in [1] (EGFR WT and mutant bait cells), the reporter cell viability entry was “not due to a reduction in reporter cell viability”. In addition, the “organoid viability / growth” value in series [16] was “has no effect”. Further, the “EGF accumulation in EEA1-positive early endosomes” value in series [17] (1 µM compound, 30 minutes EGF) is “had no effect”. For the same molecule, the “surface levels of EGFR” value in series [19] is reported as “not observed”. The bait expression entry in series [6] is given as “no effect of TKIs on bait expression”.
With `CC(C)(C)c1cc(NC(=O)Nc2ccc(-c3cn4c(n3)sc3cc(OCCN5CCOCC5)ccc34)cc2)no1` [quizartinib], in series [4], the “interaction of Shc1” value is listed as “none were found to target the EGFR C797S triple mutant”.
